Experimental data pooled from the literature.
Each line is one published result; the experiments were not run side by side.
Target: Receptor tyrosine-protein kinase erbB-2 (ERBB2, Homo sapiens, UniProt P04626)

For COc1cccc2c(NCc3ccccc3)nc(-n3c(N)nc4ccccc43)nc12, the inhibition was 32.6% (target engagement in cells, inhibitor, chemoproteomics; 20 mM).
Cc1ccc(C(=O)NCc2ccsc2)cc1C#Cc1cn(C(C)C)c2ncnc(N)c12 gave an activity vs control of 66% (enzyme activity, inhibitor; 1 µM).
With O=C(Nc1cnn(-c2csc(C(=O)NC3COC3)c2)c1)Nc1c(F)cccc1Cl the remaining activity was 97% (enzyme activity, inhibitor; 5 µM).
With COc1ccc2c(c1)O[C@@H](c1ccc(OC)c(OC)c1)C[C@H]2NC(=O)C1(c2ccc3c(c2)OC(F)(F)O3)CC1 the remaining binding was 75% (cell-free assay, competition with immobilised ligand; 1 µM).
With COc1cc(Nc2c(C#N)cnc3cc(OCCCN4CCN(C)CC4)c(OC)cc23)c(Cl)cc1Cl the remaining signal was 32.9% (cell-free assay; 0.5 µM).
For O=C(CSc1nc2nccnc2c(=O)n1CCc1ccccc1)Nc1nccs1, the inhibition was -11% (enzyme activity, inhibitor; 10 µM).
CC#CC(=O)Nc1cc2c(Nc3ccc(F)c(Cl)c3)ncnc2cn1 gave a remaining signal of 2.36% (cell-free assay; 0.5 µM).
With C[C@@]1(Cc2ccc(C#N)cc2)C(=O)N(c2cc(Cl)cc(Cl)c2)c2ncc(C(=O)NC3(c4nc(C5CCC5)no4)CC3)n21 the remaining binding was 100% (cell-free assay, competition with immobilised ligand; 1 µM).
For CC/C(=N\NC(=O)NCc1cccc(O)c1)c1ccc(O)c(C)c1O, the inhibition was 0.8% (enzyme activity, inhibitor; 0.1 µM).
O=C(NS(=O)(=O)c1ccc(NCC2CCOCC2)c([N+](=O)[O-])c1)c1ccc(N2CCN(Cc3ccc(C(F)(F)F)cc3-c3ccc(Cl)cc3)CC2)cc1Oc1cnc2[nH]ccc2c1 gave a remaining binding of 100% (cell-free assay, competition with immobilised ligand; 1 µM).
COc1ccc(COc2ccc(Cc3cnc(N)nc3N)cc2OC)cc1 gave a remaining signal of 106% (cell-free assay; 0.5 µM).
For CC(=O)N1CCC(c2ccc(C(=O)NC3=NCCN3)cc2C(F)(F)F)CC1, the remaining binding was 100% (cell-free assay, competition with immobilised ligand; 1 µM).
COc1cc2ncnc(Nc3ccc(Oc4ccccc4)c(C)c3C)c2cc1OC has an inhibition of 76% (enzyme activity, inhibitor; 1 µM).
For C[C@H](c1ccc(F)cc1)N(Cc1cccc(C(=O)O)c1)C(=O)c1cnc2ccccc2c1, the remaining binding was 100% (cell-free assay, competition with immobilised ligand; 1 µM).
For Cc1cnc(NC2CCOCC2)nc1-n1cnc(C(=O)NC(CN)c2cc(F)cc(Cl)c2)c1 (centres unmarked), the remaining activity was 100% (enzyme activity, inhibitor, radiometric; 1 µM).
For CC(C)(C)c1nc(-c2cccc(NS(=O)(=O)c3c(F)cccc3F)c2F)c(-c2ccnc(N)n2)s1, the remaining activity was 96% (enzyme activity, inhibitor, radiometric; 1 µM).
O=C1NC(=O)c2cc(Nc3ccc(F)cc3)c(Nc3ccc(F)cc3)cc21 gave a remaining signal of 107% (cell-free assay; 0.5 µM).
C=CC(=O)Nc1cc(Nc2nccc(Nc3cc(Cl)c(F)cc3C(C)(C)O)n2)c(OC)cc1N1CC[C@@H](N(C)C)C1 has an inhibition of 73% (enzyme activity, inhibitor; 1 µM).
The remaining binding of N#Cc1ccc(Nc2ccc3[nH]c(=O)[nH]c3c2)c(Cl)c1 is reported as 100% (cell-free assay, competition with immobilised ligand; 1 µM).
The remaining signal of C#Cc1cccc(Nc2ncnc3cc(OCCOC)c(OCCOC)cc23)c1 is reported as 52.8% (cell-free assay; 0.5 µM).
C[C@H](c1ccnc(Nc2nc3ccc(-c4cc(N(C)C)ncn4)cc3[nH]2)c1)N1CCN(C(=O)CC(F)(F)F)CC1 has a remaining binding of 100% (cell-free assay, competition with immobilised ligand; 0.1 µM).
The inhibition of c1ccc(CNc2nc(N3CCOc4ccccc43)nc3c2CCCC3)cc1 is reported as 0.8% (target engagement in cells, inhibitor, chemoproteomics; 20 mM).
For O=C(NCc1ncc(C(F)(F)F)cc1Cl)c1ccc2c(c1)C1(CCS(=O)(=O)CC1)[C@H](C1CC1)N2S(=O)(=O)c1ccc(F)cc1, the remaining binding was 100% (cell-free assay, competition with immobilised ligand; 1 µM).
Cc1cc(NC(=O)c2cccc3cc(-c4cccc5[nH]nc(N)c45)ccc23)ccc1F gave an activity vs control of 108% (enzyme activity, inhibitor; 0.1 µM).
O=C1Nc2ccc(Cl)cc2C1=Cc1cc(Cl)c(O)c(Cl)c1 has a remaining signal of 107% (cell-free assay; 0.5 µM).
With COc1cc2nccc(Oc3ccc(NC(=O)c4c5n(n(-c6ccc(F)cc6)c4=O)CCCC5)cc3)c2cc1OC the inhibition was -1% (enzyme activity, inhibitor; 0.1 µM).
